From ChEMBL document CHEMBL1138053, “Design, synthesis, and structure-activity relationships of thieno[2,3-b]pyridin-4-one derivatives as a novel class of potent, orally active, non-peptide luteinizing hormone-releasing hormone receptor antagonists” (J Med Chem, 2006)

Biological target: T1, Gonadotropin-releasing hormone receptor (Homo sapiens, UniProt P30968)
T1 sequence (P30968 whole entry): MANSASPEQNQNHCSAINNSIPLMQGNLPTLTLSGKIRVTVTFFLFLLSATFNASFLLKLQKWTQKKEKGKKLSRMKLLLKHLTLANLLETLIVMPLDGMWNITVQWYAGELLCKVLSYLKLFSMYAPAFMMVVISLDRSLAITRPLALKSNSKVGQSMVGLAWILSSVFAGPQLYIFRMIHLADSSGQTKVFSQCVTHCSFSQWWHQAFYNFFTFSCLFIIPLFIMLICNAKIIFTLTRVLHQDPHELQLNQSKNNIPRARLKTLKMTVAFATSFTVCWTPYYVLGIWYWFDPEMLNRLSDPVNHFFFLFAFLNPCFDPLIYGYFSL
Assay: Inhibition of LHRH-stimulated arachidonic acid release in CHO cells expressing human LHRH receptor
Assay type: functional, cell-based
Conditions: not given
Summary of the method: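 CHO cells stably expressing human or monkey LHRH receptor, seeded at 4 × 10⁴ cells/well and cultured 1 day, then labelled 1 day with [³H]arachidonic acid (11 kBq/well). Washed in DMEM with 20 mM HEPES and 0.2% BSA, preincubated with compound 60 min at 37 °C, then stimulated with LHRH (1 nM) for 40 min at 37 °C.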

IC50 | Compound
0.1 nM | CC(C)C(=O)c1cn(Cc2c(F)cccc2F)c2sc(-c3ccc(NC(=O)C4(O)CC4)cc3)c(CN(C)Cc3ccccc3)c2c1=O
0.07 nM | CNC(=O)Nc1ccc(-c2sc3c(c2CN(C)Cc2ccccc2)c(=O)c(C(=O)C(C)C)cn3Cc2c(F)cccc2F)cc1

Biological target: T2, Gonadotropin-releasing hormone receptor (Homo sapiens) (UniProt P30968)
T2 sequence (whole entry): T1 sequence (P30968 whole entry)
Assay: Inhibition of [125I]leuprorelin binding to human recombinant LHRH receptor at 20 uM
Conditions: not given
Summary of the method: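 Membranes (0.2 mg/mL) from CHO cells stably expressing cloned human LHRH receptor, incubated 60 min at 25 °C with [125I]leuprorelin and test compound in Tris buffer pH 7.5 containing EDTA, BSA, NaN3 and protease inhibitors. Bound ligand separated by filtration on PEI-coated glass-fibre filters. Nonspecific binding taken with 1 µM unlabelled leuprorelin.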

inhibition | Compound
42% | CCOC(=O)c1cn(Cc2ccccc2OC)c2sc(-c3ccc(OC)cc3)c(CNc3ccccc3)c2c1=O

Biological target: T1, Gonadotropin-releasing hormone receptor
Assay: Inhibition of [125I]leuprorelin binding to human recombinant LHRH receptor expressed in CHO cells
Assay type: cell-based
Conditions: not given

IC50 | Compound
0.2 nM | CC(C)C(=O)Nc1ccc(-c2sc3c(c2CN(C)Cc2ccccc2)c(=O)c(C(=O)C(C)C)cn3Cc2c(F)cccc2F)cc1
0.4 nM | CC(C)C(=O)Nc1ccc(-c2sc3c(c2CN(C)Cc2ccccc2)c(=O)c(C(O)C(C)C)cn3Cc2c(F)cccc2F)cc1 (stereo unspecified)
30 nM | CCOC(=O)c1cn(Cc2ccccc2F)c2sc(-c3ccc(OC)cc3)c(CN(C)Cc3ccccc3)c2c1=O
0.4 nM | CCC(=O)c1cn(Cc2c(F)cccc2F)c2sc(-c3ccc(NC(=O)C(C)C)cc3)c(CN(C)Cc3ccccc3)c2c1=O
8 nM | CCC(=O)Nc1ccc(-c2sc3c(c2CN(C)Cc2ccccc2)c(=O)c(C(=O)NC(C)C)cn3Cc2c(F)cccc2F)cc1
0.2 nM | CCOC(=O)c1cn(Cc2c(F)cccc2F)c2sc(-c3ccc(NC(=O)C(C)C)cc3)c(CN(C)Cc3ccccc3)c2c1=O
100 nM | CCOC(=O)c1cn(Cc2ccccc2C#N)c2sc(-c3ccc(OC)cc3)c(CN(C)Cc3ccccc3)c2c1=O
0.6 nM | CCOC(=O)c1cn(Cc2ccccc2)c2sc(-c3ccc(NC(=O)C(C)C)cc3)c(CN(C)Cc3ccccc3)c2c1=O
0.1 nM | CC(C)C(=O)c1cn(Cc2c(F)cccc2F)c2sc(-c3ccc(NC(=O)C4(O)CC4)cc3)c(CN(C)Cc3ccccc3)c2c1=O
400 nM | CCOC(=O)c1cn(Cc2cccc(OC)c2)c2sc(-c3ccc(OC)cc3)c(CN(C)Cc3ccccc3)c2c1=O
100 nM | CCOC(=O)c1cn(Cc2ccccc2[N+](=O)[O-])c2sc(-c3ccc(OC)cc3)c(CN(C)Cc3ccccc3)c2c1=O
300 nM | CCOC(=O)c1cn(Cc2ccccc2OC)c2sc(-c3ccc(OC)cc3)c(CN(CC)Cc3ccccc3)c2c1=O
40 nM | CCOC(=O)c1cn(Cc2ccccc2F)c2sc(-c3ccc(N)cc3)c(CN(C)Cc3ccccc3)c2c1=O
2000 nM | CCOC(=O)c1cn(Cc2ccccc2OC)c2sc(-c3ccc(OC)cc3)c(CNCc3ccccc3)c2c1=O
500 nM | CCOC(=O)c1cn(Cc2ccccc2OC)c2sc(-c3ccc(OC)cc3)c(CN(C)C)c2c1=O
0.2 nM | CC(C)C(=O)c1cn(Cc2c(F)cccc2F)c2sc(-c3ccc(NC(=O)CO)cc3)c(CN(C)Cc3ccccc3)c2c1=O
700 nM | CCOC(=O)c1cn(Cc2ccccc2OC)c2sc(-c3ccccc3OC)c(CN(C)Cc3ccccc3)c2c1=O
0.06 nM | CCOC(=O)c1cn(Cc2c(F)cccc2F)c2sc(-c3ccc(NC(=O)NC)cc3)c(CN(C)Cc3ccccc3)c2c1=O
500 nM | CCOC(=O)c1cn(Cc2ccccc2)c2sc(-c3cccc(OC)c3)c(CN(C)Cc3ccccc3)c2c1=O
200 nM | CCOC(=O)c1cn(Cc2ccccc2OC)c2sc(-c3ccccc3)c(CN(C)Cc3ccccc3)c2c1=O

IC50 | Compound
7000 nM | CCOC(=O)c1cn(Cc2ccccc2OC)c2sc(-c3ccc(OC)cc3)c(CN(Cc3ccccc3)C(C)=O)c2c1=O
1 nM | CCOC(=O)c1cn(Cc2ccccc2F)c2sc(-c3ccc(NC(=O)c4ccccc4)cc3)c(CN(C)Cc3ccccc3)c2c1=O
400 nM | CCOC(=O)c1cn(Cc2ccc(F)cc2)c2sc(-c3ccc(OC)cc3)c(CN(C)Cc3ccccc3)c2c1=O
0.2 nM | CC(C)C(=O)c1cn(Cc2c(F)cccc2F)c2sc(-c3ccc(NC(=O)C(C)(C)O)cc3)c(CN(C)Cc3ccccc3)c2c1=O
0.1 nM | CC(C)C(=O)Nc1ccc(-c2sc3c(c2CN(C)Cc2ccccc2)c(=O)c(C(=O)c2ccccc2)cn3Cc2c(F)cccc2F)cc1
200 nM | CCOC(=O)c1cn(Cc2ccccc2)c2sc(-c3ccc(OC)cc3)c(CN(C)Cc3ccccc3)c2c1=O
9 nM | CC(C)C(=O)c1cn(Cc2c(F)cccc2F)c2sc(-c3ccc(NC(=O)CN)cc3)c(CN(C)Cc3ccccc3)c2c1=O
0.1 nM | CCOC(=O)c1cn(Cc2c(F)cccc2F)c2sc(-c3ccc(NC(=O)CC)cc3)c(CN(C)Cc3ccccc3)c2c1=O
2 nM | CCOC(=O)c1cn(Cc2ccccc2F)c2sc(-c3ccc(N(C)C(=O)NC)cc3)c(CN(C)Cc3ccccc3)c2c1=O
0.1 nM | CNC(=O)Nc1ccc(-c2sc3c(c2CN(C)Cc2ccccc2)c(=O)c(C(=O)C(C)C)cn3Cc2c(F)cccc2F)cc1
2 nM | CCOC(=O)c1cn(Cc2ccccc2F)c2sc(-c3ccc(NC(C)=O)cc3)c(CN(C)Cc3ccccc3)c2c1=O
5000 nM | CCOC(=O)c1cn(C)c2sc(-c3ccc(OC)cc3)c(CN(C)Cc3ccccc3)c2c1=O
> 20000 nM | CCOC(=O)c1cnc2sc(-c3ccc(OC)cc3)c(CN(C)Cc3ccccc3)c2c1O
0.07 nM | CCOC(=O)c1cn(Cc2ccccc2F)c2sc(-c3ccc(NC(=O)NC)cc3)c(CN(C)Cc3ccccc3)c2c1=O
300 nM | CCOC(=O)c1cn(Cc2ccc(OC)cc2)c2sc(-c3ccc(OC)cc3)c(CN(C)Cc3ccccc3)c2c1=O
0.4 nM | CCOC(=O)c1cn(Cc2ccccc2F)c2sc(-c3ccc(NC(=O)CC)cc3)c(CN(C)Cc3ccccc3)c2c1=O
300 nM | CCOC(=O)c1cn(Cc2cccc(F)c2)c2sc(-c3ccc(OC)cc3)c(CN(C)Cc3ccccc3)c2c1=O
10000 nM | CCOC(=O)c1cn(Cc2ccccc2OC)c2sc(-c3ccc(OC)cc3)c(C)c2c1=O
30 nM | CCOC(=O)c1cn(Cc2ccccc2F)c2sc(-c3ccc(NC(=O)Nc4ccccc4)cc3)c(CN(C)Cc3ccccc3)c2c1=O

Same assay, conditions: cho

IC50 | Compound
30 nM | CCOC(=O)c1cn(Cc2ccccc2F)c2sc(-c3ccc(OC)cc3)c(CN(C)Cc3ccccc3)c2c1=O

Tested on: not listed separately
Assay: Distribution coefficient, log D of the compound
Conditions: octanol/water

logD | Compound
6.33 | CC(C)C(=O)Nc1ccc(-c2sc3c(c2CN(C)Cc2ccccc2)c(=O)c(C(=O)C(C)C)cn3Cc2c(F)cccc2F)cc1

Biological target: T3, Gonadotropin-releasing hormone receptor (Rattus norvegicus, UniProt P30969)
T3 sequence (P30969 whole entry): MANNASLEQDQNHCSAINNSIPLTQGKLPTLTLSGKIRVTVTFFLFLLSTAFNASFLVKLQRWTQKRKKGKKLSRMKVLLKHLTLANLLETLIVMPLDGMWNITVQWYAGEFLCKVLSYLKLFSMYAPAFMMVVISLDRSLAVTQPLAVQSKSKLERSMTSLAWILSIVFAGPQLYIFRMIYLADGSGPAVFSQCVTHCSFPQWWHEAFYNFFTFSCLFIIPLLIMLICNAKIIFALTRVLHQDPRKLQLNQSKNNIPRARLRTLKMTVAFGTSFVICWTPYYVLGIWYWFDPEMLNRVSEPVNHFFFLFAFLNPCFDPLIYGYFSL
Assay: Inhibition of [125I]leuprorelin binding to rat anterior pituitary LHRH receptor
Conditions: not given

IC50 | Compound
150 nM | CC(C)C(=O)c1cn(Cc2c(F)cccc2F)c2sc(-c3ccc(NC(=O)C4(O)CC4)cc3)c(CN(C)Cc3ccccc3)c2c1=O
200 nM | CNC(=O)Nc1ccc(-c2sc3c(c2CN(C)Cc2ccccc2)c(=O)c(C(=O)C(C)C)cn3Cc2c(F)cccc2F)cc1
